In ChEMBL document CHEMBL1649458, “Antibiotic resistance in Pseudomonas aeruginosa strains with increased mutation frequency due to inactivation of the DNA oxidative repair system” (2009):
≈ marks a conversion by molar mass, not a printed value. Calls of active or inactive are those of the source. No cut-off for these calls is given here.

Columns and labels:
Pseudomonas aeruginosa [1] = experiment: Antimicrobial activity against Pseudomonas aeruginosa PAO1 harboring DNA oxidative repair system mutM mutant gene selected in presence of ciprofloxacin by Etest; type: functional
Method in brief: (§1)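 Resistant colonies picked from population-analysis plates (5% blood agar with twofold antibiotic dilutions) and passaged three times in antibiotic-free LB before Etest MIC determination. MIC is the mean of four colonies, two successive determinations per colony; PAO1 after tobramycin selection is the mean of two colonies.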

Pseudomonas aeruginosa [2] = experiment: Antimicrobial activity against Pseudomonas aeruginosa PAO1 harboring DNA oxidative repair system mutY mutant gene selected in presence of ciprofloxacin by Etest; type: functional; method in brief: as §1
Pseudomonas aeruginosa [3] = experiment: Antimicrobial activity against Pseudomonas aeruginosa PAO1 harboring DNA oxidative repair system mutT mutant gene selected in presence of tobramycin by Etest; type: functional; method in brief: as §1
Pseudomonas aeruginosa [4] = experiment: Antimicrobial activity against Pseudomonas aeruginosa PAO1 harboring DNA oxidative repair system mutT mutant gene selected in presence of ciprofloxacin by Etest; type: functional; method in brief: as §1
Pseudomonas aeruginosa [5] = experiment: Antimicrobial activity against Pseudomonas aeruginosa PAO1 harboring DNA oxidative repair system mutM mutant gene selected in presence of tobramycin by Etest; type: functional; method in brief: as §1
Pseudomonas aeruginosa [6] = experiment: Antimicrobial activity against Pseudomonas aeruginosa PAO1 selected in presence of tobramycin by Etest; type: functional; method in brief: as §1
Pseudomonas aeruginosa [7] = experiment: Antimicrobial activity against Pseudomonas aeruginosa PAO1 selected in presence of ciprofloxacin by Etest; type: functional; method in brief: as §1
Pseudomonas aeruginosa [8] = experiment: Antimicrobial activity against Pseudomonas aeruginosa PAO1 harboring DNA oxidative repair system mutY mutant gene selected in presence of tobramycin by Etest; type: functional; method in brief: as §1
Pseudomonas aeruginosa [9] = experiment: Antimicrobial activity against Pseudomonas aeruginosa PAO1 assessed as microbial doubling time; type: functional
Method in brief: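 Overnight LB cultures diluted to OD600 0.01 in LB and grown at 37°C. OD600 read every 20 min until stationary phase. OD600 plotted against time on a semilog scale, and doubling time taken from the slope of the straight exponential-phase segment. Value is the mean of three separate cultures ± standard deviation.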

Pseudomonas aeruginosa [10] = experiment: Antimicrobial activity against Pseudomonas aeruginosa PAO1 harboring DNA oxidative repair system deltamutY::Gm mutant gene assessed as doubling time; type: functional
Method in brief: (§2)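 Overnight LB cultures adjusted to OD600 0.01 and grown at 37°C; OD600 read every 20 min to stationary phase. Doubling time taken from the slope of the exponential phase on a semilog plot; mean ± SD of three individual cultures.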

Pseudomonas aeruginosa [11] = experiment: Antimicrobial activity against Pseudomonas aeruginosa PAO1 harboring DNA oxidative repair system deltamutM::Gm mutant gene by Etest; type: functional
Method in brief: (§3)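 MICs by Etest per manufacturer's instructions on P. aeruginosa strains grown in LB; plates incubated at 37°C.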

Pseudomonas aeruginosa [12] = experiment: Antimicrobial activity against Pseudomonas aeruginosa PAO1 harboring DNA oxidative repair system […] mutant gene complemented with wild type DNA oxidative repair system mutY gene; type: functional, organism-based
Pseudomonas aeruginosa [13] = experiment: Antimicrobial activity against Pseudomonas aeruginosa PAO1 harboring DNA oxidative repair system deltamutT::Gm mutant gene assessed as doubling time; type: functional; method in brief: as §2
Pseudomonas aeruginosa [14] = experiment: Antimicrobial activity against Pseudomonas aeruginosa PAO1 by Etest; type: functional; method in brief: as §3
Pseudomonas aeruginosa [15] = experiment: Antimicrobial activity against Pseudomonas aeruginosa PAO1 harboring DNA oxidative repair system deltamutM::Gm mutant gene assessed as doubling time; type: functional; method in brief: as §2
Pseudomonas aeruginosa [16] = experiment: Antimicrobial activity against Pseudomonas aeruginosa PAO1 harboring DNA oxidative repair system deltamutY::Gm mutant gene by Etest; type: functional; method in brief: as §3
Pseudomonas aeruginosa [17] = experiment: Antimicrobial activity against Pseudomonas aeruginosa PAO1 harboring DNA oxidative repair system deltamutT::Gm mutant gene by Etest; type: functional; method in brief: as §3
Pseudomonas aeruginosa [18] = experiment: Antimicrobial activity against Pseudomonas aeruginosa PAO1 harboring DNA oxidative repair system mutY mutant gene complemented with wild type DNA oxidative repair system mutY gene; type: functional, organism-based
Pseudomonas aeruginosa [19] = experiment: Antimicrobial activity against Pseudomonas aeruginosa PAO1 harboring DNA oxidative repair system mutT mutant gene selected in presence of Ceftazidime by Etest; type: functional; method in brief: as §1
Pseudomonas aeruginosa [20] = experiment: Antimicrobial activity against Pseudomonas aeruginosa PAO1 harboring DNA oxidative repair system mutM mutant gene selected in presence of Ceftazidime by Etest; type: functional; method in brief: as §1
Pseudomonas aeruginosa [21] = experiment: Antimicrobial activity against Pseudomonas aeruginosa PAO1 harboring DNA oxidative repair system mutY mutant gene selected in presence of Ceftazidime by Etest; type: functional; method in brief: as §1
Pseudomonas aeruginosa [22] = experiment: Antimicrobial activity against Pseudomonas aeruginosa PAO1 harboring DNA oxidative repair system mutT mutant gene complemented with wild type DNA oxidative repair system mutT gene; type: functional, organism-based
Pseudomonas aeruginosa [23] = experiment: Antimicrobial activity against Pseudomonas aeruginosa PAO1 selected in presence of Ceftazidime by Etest; type: functional; method in brief: as §1
Pseudomonas aeruginosa [24] = experiment: Selectivity ratio of MIC for Pseudomonas aeruginosa PAO1 harboring DNA oxidative repair system mutT mutant gene selected in presence of tobramycin to MIC for Pseudomonas aeruginosa PAO1 harboring DNA oxidative repair system mutT mutant gene; type: functional
Pseudomonas aeruginosa [25] = experiment: Selectivity ratio of MIC for Pseudomonas aeruginosa PAO1 harboring DNA oxidative repair system mutY mutant gene selected in presence of tobramycin to MIC for Pseudomonas aeruginosa PAO1 harboring DNA oxidative repair system mutY mutant gene; type: functional

Structure (SMILES): CN(C)[C@@H]1C(O)=C(C(N)=O)C(=O)[C@@]2(O)C(O)=C3C(=O)c4c(O)cccc4[C@@](C)(O)[C@H]3C[C@@H]12 [TETRACYCLINE]
- MIC (Pseudomonas aeruginosa [1]): 256 µg/mL
- MIC (Pseudomonas aeruginosa [2]): 256 µg/mL
- MIC (Pseudomonas aeruginosa [3]): 4.25 µg/mL
- MIC (Pseudomonas aeruginosa [4]): 256 µg/mL
- MIC (Pseudomonas aeruginosa [5]): 18 µg/mL
- MIC (Pseudomonas aeruginosa [6]): 10 µg/mL
- MIC (Pseudomonas aeruginosa [7]): 256 µg/mL
- MIC (Pseudomonas aeruginosa [8]): 5.5 µg/mL

Structure (SMILES): CCN1CCN(C(=O)N[C@@H](C(=O)N[C@@H]2C(=O)N3[C@@H]2SC(C)(C)[C@@H]3C(=O)O)c2ccccc2)C(=O)C1=O [PIPERACILLIN]
- Time (Pseudomonas aeruginosa [9]): 26 min
- Time (Pseudomonas aeruginosa [10]): 25.7 min
- MIC (Pseudomonas aeruginosa [11]): 2 µg/mL (≈ 3.86 µM)
- Activity (Pseudomonas aeruginosa [12]): Active
- Time (Pseudomonas aeruginosa [13]): 27.7 min
- MIC (Pseudomonas aeruginosa [14]): 2 µg/mL (≈ 3.86 µM)
- Time (Pseudomonas aeruginosa [15]): 27.3 min
- MIC (Pseudomonas aeruginosa [16]): 2 µg/mL (≈ 3.86 µM)
- MIC (Pseudomonas aeruginosa [17]): 2 µg/mL (≈ 3.86 µM)
- Activity (Pseudomonas aeruginosa [18]): Active

Structure (SMILES): O=C(O)c1cn(C2CC2)c2cc(N3CCNCC3)c(F)cc2c1=O [CIPROFLOXACIN]
- MIC (Pseudomonas aeruginosa [1]): 0.88 µg/mL
- MIC (Pseudomonas aeruginosa [19]): 0.16 µg/mL
- Time (Pseudomonas aeruginosa [9]): 26 min
- MIC (Pseudomonas aeruginosa [2]): 0.75 µg/mL
- Time (Pseudomonas aeruginosa [10]): 25.7 min
- MIC (Pseudomonas aeruginosa [3]): 0.08 µg/mL
- MIC (Pseudomonas aeruginosa [11]): 0.19 µg/mL (≈ 0.573 µM)
- MIC (Pseudomonas aeruginosa [20]): 0.13 µg/mL
- MIC (Pseudomonas aeruginosa [21]): 0.17 µg/mL
- MIC (Pseudomonas aeruginosa [4]): 0.75 µg/mL
- Time (Pseudomonas aeruginosa [13]): 27.7 min
- MIC (Pseudomonas aeruginosa [14]): 0.19 µg/mL (≈ 0.573 µM)
- Time (Pseudomonas aeruginosa [15]): 27.3 min
- MIC (Pseudomonas aeruginosa [16]): 0.19 µg/mL (≈ 0.573 µM)
- MIC (Pseudomonas aeruginosa [5]): 0.11 µg/mL
- MIC (Pseudomonas aeruginosa [6]): 0.32 µg/mL
- MIC (Pseudomonas aeruginosa [7]): 0.75 µg/mL
- MIC (Pseudomonas aeruginosa [8]): 0.16 µg/mL

Structure (SMILES): NC[C@H]1O[C@H](O[C@H]2[C@H](O)[C@@H](O[C@H]3O[C@H](CO)[C@@H](O)[C@H](N)[C@H]3O)[C@H](N)C[C@@H]2N)[C@H](N)C[C@@H]1O [TOBRAMYCIN]
- MIC (Pseudomonas aeruginosa [1]): 1.19 µg/mL
- MIC (Pseudomonas aeruginosa [19]): 2 µg/mL
- Activity (Pseudomonas aeruginosa [22]): Active
- Time (Pseudomonas aeruginosa [9]): 26 min
- MIC (Pseudomonas aeruginosa [2]): 1.37 µg/mL
- Time (Pseudomonas aeruginosa [10]): 25.7 min
- MIC (Pseudomonas aeruginosa [3]): 0.9 µg/mL
- MIC (Pseudomonas aeruginosa [11]): 1.5 µg/mL (≈ 3.21 µM)
- MIC (Pseudomonas aeruginosa [20]): 2 µg/mL
- MIC (Pseudomonas aeruginosa [21]): 2 µg/mL
- Activity (Pseudomonas aeruginosa [12]): Active
- MIC (Pseudomonas aeruginosa [4]): 1.25 µg/mL
- Time (Pseudomonas aeruginosa [13]): 27.7 min
- MIC (Pseudomonas aeruginosa [14]): 1.5 µg/mL (≈ 3.21 µM)
- Time (Pseudomonas aeruginosa [15]): 27.3 min
- MIC (Pseudomonas aeruginosa [16]): 1.5 µg/mL (≈ 3.21 µM)
- MIC (Pseudomonas aeruginosa [5]): 3.5 µg/mL
- MIC (Pseudomonas aeruginosa [6]): 6 µg/mL
- MIC (Pseudomonas aeruginosa [17]): 1.5 µg/mL (≈ 3.21 µM)
- MIC (Pseudomonas aeruginosa [7]): 1.06 µg/mL
- Activity (Pseudomonas aeruginosa [18]): Active
- MIC (Pseudomonas aeruginosa [8]): 3.75 µg/mL
- MIC (Pseudomonas aeruginosa [23]): 1.75 µg/mL

Structure (SMILES): CC(C)(O/N=C(\C(=O)N[C@@H]1C(=O)N2C(C(=O)[O-])=C(C[n+]3ccccc3)CS[C@H]12)c1csc(N)n1)C(=O)O [CEFTAZIDIME]
- MIC (Pseudomonas aeruginosa [1]): 0.44 µg/mL
- MIC (Pseudomonas aeruginosa [19]): 18 µg/mL
- Time (Pseudomonas aeruginosa [9]): 26 min
- MIC (Pseudomonas aeruginosa [2]): 0.47 µg/mL
- Time (Pseudomonas aeruginosa [10]): 25.7 min
- MIC (Pseudomonas aeruginosa [3]): 0.38 µg/mL
- MIC (Pseudomonas aeruginosa [11]): 1.5 µg/mL (≈ 2.74 µM)
- MIC (Pseudomonas aeruginosa [20]): 26 µg/mL
- MIC (Pseudomonas aeruginosa [21]): 18 µg/mL
- MIC (Pseudomonas aeruginosa [4]): 0.44 µg/mL
- Time (Pseudomonas aeruginosa [13]): 27.7 min
- MIC (Pseudomonas aeruginosa [14]): 2 µg/mL (≈ 3.66 µM)
- Time (Pseudomonas aeruginosa [15]): 27.3 min
- MIC (Pseudomonas aeruginosa [16]): 1.5 µg/mL (≈ 2.74 µM)
- MIC (Pseudomonas aeruginosa [5]): 0.63 µg/mL
- MIC (Pseudomonas aeruginosa [6]): 0.5 µg/mL
- MIC (Pseudomonas aeruginosa [17]): 2 µg/mL (≈ 3.66 µM)
- MIC (Pseudomonas aeruginosa [7]): 0.44 µg/mL
- MIC (Pseudomonas aeruginosa [8]): 0.69 µg/mL
- MIC (Pseudomonas aeruginosa [23]): 20 µg/mL

Structure (SMILES): C[C@H]1[C@H](NC(=O)/C(=N\OC(C)(C)C(=O)O)c2csc(N)n2)C(=O)N1S(=O)(=O)O [AZTREONAM]
- Time (Pseudomonas aeruginosa [9]): 26 min
- Time (Pseudomonas aeruginosa [10]): 25.7 min
- MIC (Pseudomonas aeruginosa [11]): 1.5 µg/mL (≈ 3.44 µM)
- Activity (Pseudomonas aeruginosa [12]): Active
- Time (Pseudomonas aeruginosa [13]): 27.7 min
- MIC (Pseudomonas aeruginosa [14]): 1.5 µg/mL (≈ 3.44 µM)
- Time (Pseudomonas aeruginosa [15]): 27.3 min
- MIC (Pseudomonas aeruginosa [16]): 1 µg/mL (≈ 2.3 µM)
- MIC (Pseudomonas aeruginosa [17]): 1.5 µg/mL (≈ 3.44 µM)
- Activity (Pseudomonas aeruginosa [18]): Active

Structure (SMILES): O=C(N[C@H](CO)[C@H](O)c1ccc([N+](=O)[O-])cc1)C(Cl)Cl [CHLORAMPHENICOL]
- MIC (Pseudomonas aeruginosa [1]): 256 µg/mL
- fold change (FC) (Pseudomonas aeruginosa [24]): 3
- MIC (Pseudomonas aeruginosa [2]): 256 µg/mL
- MIC (Pseudomonas aeruginosa [3]): 20 µg/mL
- MIC (Pseudomonas aeruginosa [4]): 256 µg/mL
- MIC (Pseudomonas aeruginosa [5]): 56 µg/mL
- MIC (Pseudomonas aeruginosa [6]): 28 µg/mL
- MIC (Pseudomonas aeruginosa [7]): 256 µg/mL
- MIC (Pseudomonas aeruginosa [8]): 86 µg/mL
- fold change (FC) (Pseudomonas aeruginosa [25]): 2
